Active and inactive are the calls of the source. The rule behind the calls is not given here.
Legend:
Rattus norvegicus [1] = species: Rattus norvegicus; assay: Anxiolytic activity for protection against pentylenetetrazole-induced convulsions in experiment 1; assay type: functional; conditions: Rattus norvegicus; read-out: ED50
Summary of the method: (§1)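 Rats in groups of 10, food-deprived 24 h, given 4–6 graded doses of compound orally (or ip where noted). PTZ at 23 mg/kg was injected iv into the caudal vein 60 min later. Protection meant no clonic seizure lasting at least 5 s. The number protected was counted and the ED50 estimated.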

Rattus norvegicus [2] = species: Rattus norvegicus; assay: Effect on […] seizures at 2 hr in rat; assay type: functional
Summary of the method: (§2)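 Rats, oral dosing at three dose levels with six rats per dose; PTZ challenge (23 mg/kg iv, caudal vein) at the stated interval after dosing. Animals scored as protected if free of at least 5 s of uninterrupted clonic seizures. The median effective dose (mg/kg) is reported with its 95% confidence interval.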

[3] = target: T1, GABA-A receptor; anion channel (Rattus norvegicus) (UniProt O09028+P15431+P18506+P18508+P19969+P20236+P23574+P23576+P28471+P28473+P30191+P62813+P63079+P63138+Q91ZM7+Q9ES14); assay: In vitro inhibition of [3H]diazepam binding towards Benzodiazepine receptor at 1 uM; assay type: protein-complex assay
Rattus norvegicus [4] = species: Rattus norvegicus; assay: Effect on […] seizures at 0.5 hr in rat; assay type: functional; summary of the method: as §2
Rattus norvegicus [5] = species: Rattus norvegicus; assay: Effect on […] seizures at 5 hr in rat; assay type: functional; summary of the method: as §2
[6] = target: GABA-A receptor; anion channel; assay: In vitro for inhibition of [3H]diazepam towards Benzodiazepine receptor from rat; assay type: protein-complex assay
Summary of the method: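 Rat frontal cortex homogenized in ice-cold 0.32 M sucrose; crude P2 synaptosomal fraction resuspended in 50 mM Tris-HCl pH 7.4. IC50 read graphically from % inhibition vs log concentration plots.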

Rattus norvegicus [7] = species: Rattus norvegicus; assay: Effect on […] seizures at 7 hr in rat; assay type: functional; summary of the method: as §2
Rattus norvegicus [8] = species: Rattus norvegicus; assay: Effect on […] seizures at 3 hr in rat; assay type: functional; summary of the method: as §2
Rattus norvegicus [9] = species: Rattus norvegicus; assay: Effect on […] seizures at 6 hr in rat; assay type: functional; summary of the method: as §2
Rattus norvegicus [10] = species: Rattus norvegicus; assay: Effect on […] seizures at 4 hr in rat; assay type: functional; summary of the method: as §2
Rattus norvegicus [11] = species: Rattus norvegicus; assay: Effect on […] seizures at 1 hr in rat; assay type: functional; summary of the method: as §2
Rattus norvegicus [12] = species: Rattus norvegicus; assay: Anxiolytic activity for protection against pentylenetetrazole-induced convulsions in experiment 2; assay type: functional; summary of the method: as §1
Rattus norvegicus [13] = assay: In vivo protection against pentylenetetrazole-induced convulsions in the rat.; assay type: functional; summary of the method: as §1
Rattus norvegicus [14] = assay: Hypotensive activity in saline-loaded spontaneously hypertensive rats following 100 mg/kg p.o. administration.; assay type: functional; design: unit not given beside the values; conditions: route oral
Summary of the method: (§3)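 Male Okamoto SH rats, about 300 g, gavaged with compound suspended in 2% boiled starch, with 0.9% NaCl loading at 25 mL/kg, at 0 h. An identical dose without saline followed at 24 h. Mean arterial pressure was taken by iliac artery puncture under local lidocaine at 28 h. Values are from one to three rats.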

Rattus norvegicus [15] = assay: Compound was evaluated for anxiolytic activity for protection against pentylenetetrazole-induced convulsions; no activity at 50 mg/kg; assay type: functional, organism-based; design: dose 50 mg/kg; summary of the method: as §1
Rattus norvegicus [16] = assay: Hypotensive activity evaluated as mean arterial blood pressure (MABP) in saline-loaded spontaneously hypertensive rats dosed (per oral) at 25 mg/kg; assay type: functional; summary of the method: as §3
Rattus norvegicus [17] = species: Rattus norvegicus; assay: Average reduction in blood pressure over control (4 rats) at 4 hr in spontaneous hypertensive rats; assay type: functional
Summary of the method: (§4)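 Conscious cannulated male Okamoto SH rats, 300–350 g, dosed po with vehicle (2% boiled starch) or compound at 1, 5, 10 and 25 mg/kg. A second po dose was given 20 h later, and pressure was recorded continuously for 4 h. The value is the mean reduction against controls at 2 and 4 h, n = 4.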

Rattus norvegicus [18] = species: Rattus norvegicus; assay: Average reduction in blood pressure over control (4 rats) at 2 hr in spontaneous hypertensive rats; assay type: functional; summary of the method: as §4
Rattus norvegicus [19] = assay: Compound was evaluated for anxiolytic activity for protection against pentylenetetrazole-induced convulsions; No activity at 50 mg/Kg; assay type: functional, organism-based; summary of the method: as §1
Rattus norvegicus [20] = assay: Hypotensive activity evaluated as mean arterial blood pressure (MABP) in saline-loaded spontaneously hypertensive rats dosed (per oral) at 50 mg/kg; assay type: functional; summary of the method: as §3
Rattus norvegicus [21] = assay: Hypotensive activity evaluated as mean arterial blood pressure (MABP) in saline-loaded spontaneously hypertensive rats dosed (per oral) at 100 mg/kg; Toxic at 100 mg/Kg; assay type: functional, organism-based; summary of the method: as §3
Rattus norvegicus [22] = assay: Compound was evaluated for anxiolytic activity for protection against pentylenetetrazole-induced convulsions administered intraperitoneally; assay type: functional; conditions: ip; summary of the method: as §1
Rattus norvegicus [23] = assay: Compound was evaluated for anxiolytic activity for protection against pentylenetetrazole-induced convulsions administered orally; No activity at 50 mg/Kg; assay type: functional, organism-based; summary of the method: as §1
Rattus norvegicus [24] = species: Rattus norvegicus; assay: Anxiolytic activity for protection against pentylenetetrazole-induced convulsions.; assay type: functional, organism-based; summary of the method: as §1
[25] = target: T1, GABA-A receptor; anion channel (Rattus norvegicus); assay: In vitro percent inhibition of [3H]diazepam binding to rat GABA-A benzodiazepine receptor at 1 uM; assay type: protein-complex assay

## Cc1nnc2ccc(-c3cccc(C(F)(F)F)c3)nn12 [CI-218872]
Rattus norvegicus [1]
  ED50: 1.7 mg/kg
Rattus norvegicus [2]
  ED50: 0.7 mg/kg
[3]
  inhibition: 77%
Rattus norvegicus [4]
  ED50: 0.5 mg/kg
Rattus norvegicus [5]
  ED50: 1.7 mg/kg
[6]
  IC50: 116 nM
Rattus norvegicus [7]
  ED50: 2.5 mg/kg
Rattus norvegicus [8]
  ED50: 1 mg/kg
Rattus norvegicus [9]
  ED50: 2 mg/kg
Rattus norvegicus [10]
  ED50: 1.8 mg/kg
Rattus norvegicus [11]
  ED50: 0.6 mg/kg
Rattus norvegicus [12]
  ED50: 1.1 mg/kg

## Fc1cccc(-c2ccc3nncn3n2)c1
Rattus norvegicus [13]
  ED50: 5.5 mg/kg

## c1ccc(-c2ccc3nncn3n2)cc1
Rattus norvegicus [1]
  ED50: 9 mg/kg
[3]
  inhibition: 23%
Rattus norvegicus [12]
  ED50: 4.8 mg/kg

## CN1C(=O)CN=C(c2ccccc2)c2cc(Cl)ccc21 [DIAZEPAM]
Rattus norvegicus [13]
  ED50: 1.8 mg/kg

## Clc1ccccc1-c1ccc2nncn2n1
Rattus norvegicus [14]
  MABP: 127
Rattus norvegicus [13]
  ED50: 18 mg/kg

## CC(=O)Nc1cccc(-c2ccc3nnc(C)n3n2)c1
[3]
  inhibition: 56%
Rattus norvegicus [15]
  EC50: Not Active
[6]
  IC50: 633 nM

## FC(F)(F)c1ccc(-c2ccc3nncn3n2)cc1
[3]
  inhibition: 21%
Rattus norvegicus [14]
  MABP: 85
Rattus norvegicus [16]
  MABP: 136
Rattus norvegicus [13]
  ED50: 5.8 mg/kg
Rattus norvegicus [17]
  BP: -12 mmHg
Rattus norvegicus [18]
  BP: -15 mmHg

## CCCC(C)(COC(N)=O)COC(N)=O
[3]
  inhibition: 1.8%

## Clc1cccc(-c2ccc3nncn3n2)c1
[3]
  inhibition: 30%
Rattus norvegicus [13]
  ED50: 8.2 mg/kg
[6]
  IC50: 2250 nM

## Cc1cccc(-c2ccc3nnc(C(F)(F)F)n3n2)c1
Rattus norvegicus [19]
  ED50: inactive

## Nc1cccc(-c2ccc3nncn3n2)c1
Rattus norvegicus [1]
  ED50: 15 mg/kg
[3]
  inhibition: 32%
Rattus norvegicus [12]
  ED50: 16.6 mg/kg

## Cc1nnc2ccc(-c3ccccc3)nn12
Rattus norvegicus [1]
  ED50: 2.3 mg/kg
[3]
  inhibition: 55%
[6]
  IC50: 633 nM
Rattus norvegicus [12]
  ED50: 2.9 mg/kg

## COCc1nnc2ccc(-c3cccc(C(F)(F)F)c3)nn12
[3]
  inhibition: 23%
Rattus norvegicus [13]
  ED50: 6.4 mg/kg

## CNC1=Nc2ccc(Cl)cc2C(c2ccccc2)=[N+]([O-])C1 [CHLORDIAZEPOXIDE]
[3]
  inhibition: 75%
Rattus norvegicus [13]
  ED50: 1.7 mg/kg
[6]
  IC50: 248 nM

## Cc1nnc2ccc(-c3ccc(C(F)(F)F)cc3)nn12
Rattus norvegicus [20]
  MABP: 123
[3]
  inhibition: 17%
Rattus norvegicus [16]
  MABP: 157
Rattus norvegicus [21]
  MABP: Toxic
Rattus norvegicus [22]
  ED50: 15 mg/kg
Rattus norvegicus [23]
  ED50: inactive

## c1ccc(-c2ccc3nnc(-c4ccccc4)n3n2)cc1
[3]
  inhibition: 74%
Rattus norvegicus [24]
  ED50: inactive

## Cc1cc2nnc(C)n2nc1-c1cccc(C(F)(F)F)c1
[3]
  inhibition: 26%
Rattus norvegicus [14]
  MABP: 129
Rattus norvegicus [13]
  ED50: 13.8 mg/kg

## Cc1cccc(-c2ccc3nncn3n2)c1
Rattus norvegicus [13]
  ED50: ~50 mg/kg

## COc1ccc(-c2ccc3nnc(C)n3n2)cc1
Rattus norvegicus [24]
  ED50: inactive

## Cc1nnc2ccc(-c3ccc(Cl)cc3)nn12
Rattus norvegicus [1]
  ED50: 9.9 mg/kg
[3]
  inhibition: 28%
Rattus norvegicus [12]
  ED50: 10 mg/kg

## c1ccc(Cc2nnc3ccc(-c4ccccc4)nn23)cc1
Rattus norvegicus [24]
  ED50: inactive

## Cc1nnc2ccc(-c3cccc(N)c3)nn12
[3]
  inhibition: 60%
Rattus norvegicus [13]
  ED50: 12 mg/kg
[6]
  IC50: 510 nM
[25]
  inhibition: 58%

## Cc1cc2nncn2nc1-c1ccc(F)cc1
Rattus norvegicus [14]
  MABP: 105
Rattus norvegicus [24]
  ED50: inactive

## COCc1nnc2ccc(-c3ccccc3)nn12
Rattus norvegicus [1]
  ED50: 9.5 mg/kg
[3]
  inhibition: < 10%
Rattus norvegicus [12]
  ED50: 6.4 mg/kg

## Clc1ccc(-c2ccc3nncn3n2)cc1Cl
Rattus norvegicus [24]
  ED50: inactive

## Cc1cc2nnc(C)n2nc1-c1ccc(F)cc1
[3]
  inhibition: < 10%
Rattus norvegicus [24]
  ED50: inactive

## COc1cccc(-c2ccc3nncn3n2)c1
[3]
  inhibition: 34%
Rattus norvegicus [22]
  ED50: 50 mg/kg
[25]
  inhibition: 29%

## Cc1nnc2ccc(-c3ccc(Cl)c(Cl)c3)nn12
Rattus norvegicus [24]
  ED50: inactive

## CCc1nnc2ccc(-c3ccc(Cl)cc3)nn12
Rattus norvegicus [14]
  MABP: 141
Rattus norvegicus [24]
  ED50: inactive

## Cc1nnc2ccc(-c3cccc(Cl)c3)nn12
Rattus norvegicus [1]
  ED50: 8 mg/kg
[3]
  inhibition: 60%
[6]
  IC50: 709 nM
[25]
  inhibition: 61%
Rattus norvegicus [12]
  ED50: 4.8 mg/kg

## Cc1nnc2ccc(-c3cccc([N+](=O)[O-])c3)nn12
[3]
  inhibition: 53%
Rattus norvegicus [13]
  ED50: 11.6 mg/kg
